Compound activity from PubChem BioAssay.
Tn6 DDE FP: inhibitors of Tn6 peptide binding to fibrin DD(E), primary screen, biochemical, fluorescence polarization, human fibrin, Tn6 probe | AID 720509, 2013 | inhibition, % at 8.3 µM | Fibrinogen beta chain (Homo sapiens), P02675 | 370,000 compounds, 0.21% hits | Fibrin DD(E) TRITC-Tn6 fluorescence polarization displacement;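 active means inhibition above a per-campaign cutoff: mean of compounds within control limits plus 3 SD, cut at about 15% in these data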
MT1-MMP act inh: blockers of MT1-MMP proenzyme processing, primary screen, HT1080 RFP-PRO-GFP cells, GFP/RFP fluorescence | GFP/RFP ratio change, % at 20 µM | GFP/RFP ratio fluorescence, overnight; percent of plate control window, DMSO zero | AID 651647, 2012 | Matrix metalloproteinase-14 (Homo sapiens), P50281 | 360,000 compounds, 0.061% hits;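 active means GFP/RFP ratio change of at least 30% with cell ATP level not reduced by more than half and red fluorescence within 50% of control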
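Material – HT1080 RFP-PRO-GFP cells · Control set – DMSO wells and RFP-L50D-GFP cells · Incubation – overnight cell settling, then overnight compound exposure, 37 °C, 5% CO2 · Compound dosing – single-point 20 µM compound, 1% DMSO · Read-out – GFP/RFP fluorescence ratio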
Tn7 DDE FP: inhibitors of Tn7 peptide binding to fibrin DD(E), primary screen, biochemical, fluorescence polarization, human fibrin, Tn7 probe | Fibrinogen beta chain (Homo sapiens), P02675 | FP displacement of FITC-Tn7 peptide from fibrin DD(E); 0% = median of compound wells per plate | inhibition, % at 8.3 µM | 370,000 compounds, 0.13% hits | AID 720508, 2013;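 active means inhibition above the mean of compounds falling within the control limits plus 3 SD of them, cut at about 14% in these data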
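Measure: % inhibition scaled between sample-field median and high-control FP; Test system: human fibrin DD(E); Quantity: 2 µM final DD(E) protein; Doses: one dose, 8.3 µM nominal; Schedule: compound with protein 10 min, then 3 h after probe, room temperature; Detection: fluorescence polarization; Medium: Tris buffer with calcium and detergent, pH 7.8.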
SKN-1 inh: suppressors of acrylamide-induced Pgst-4::GFP reporter in worms, primary screen, SKN-1 inhibitor project, whole organism, uHTS, GFP/RFP fluorescence ratio, strain VP596. C. elegans VP596 Pgst-4::GFP/RFP ratio, 24 h. inhibition, % at 21.8 µM. 360,000 compounds, 0.49% hits. AID 624304, 2012;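 active means interference check ratio from 0.5 to 1.5 plus GFP to RFP signal ratio inhibition reaching or exceeding a fixed threshold, cut at about 30% in these data, passing the limit was not always enough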
PolyA inh: polyadenylation inhibitors in yeast reporter cells, primary screen, luminescence, S. cerevisiae; 300,000 compounds, 0.02% hits; activity score, % at 12 µM; S. cerevisiae SKY197-pL101 polyadenylation reporter, beta-gal luminescence; efflux-impaired pdr1/pdr3 knockout yeast; score 100 = 6 SD above DMSO;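 active means lowest replicate activity score at least 50, where 100 means six control SD above control mean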;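 further: yeast exposed to compound for 9 h at 30 °C; higher score means more reporter readthrough which indicates perturbed polyadenylation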
DAGLB inh: DAGLB lipase inhibitors, primary screen, biochemical, fluorescence, HTS | inhibition, % at 5.17 µM | AID 504411, 2011 | 340,000 compounds, 0.059% hits | HEK293T DAGLB membrane lysate, EnzChek fluorogenic substrate; in the data active means inhibition above about 34%
Target sequence (Q8NCG7 whole entry, looked up): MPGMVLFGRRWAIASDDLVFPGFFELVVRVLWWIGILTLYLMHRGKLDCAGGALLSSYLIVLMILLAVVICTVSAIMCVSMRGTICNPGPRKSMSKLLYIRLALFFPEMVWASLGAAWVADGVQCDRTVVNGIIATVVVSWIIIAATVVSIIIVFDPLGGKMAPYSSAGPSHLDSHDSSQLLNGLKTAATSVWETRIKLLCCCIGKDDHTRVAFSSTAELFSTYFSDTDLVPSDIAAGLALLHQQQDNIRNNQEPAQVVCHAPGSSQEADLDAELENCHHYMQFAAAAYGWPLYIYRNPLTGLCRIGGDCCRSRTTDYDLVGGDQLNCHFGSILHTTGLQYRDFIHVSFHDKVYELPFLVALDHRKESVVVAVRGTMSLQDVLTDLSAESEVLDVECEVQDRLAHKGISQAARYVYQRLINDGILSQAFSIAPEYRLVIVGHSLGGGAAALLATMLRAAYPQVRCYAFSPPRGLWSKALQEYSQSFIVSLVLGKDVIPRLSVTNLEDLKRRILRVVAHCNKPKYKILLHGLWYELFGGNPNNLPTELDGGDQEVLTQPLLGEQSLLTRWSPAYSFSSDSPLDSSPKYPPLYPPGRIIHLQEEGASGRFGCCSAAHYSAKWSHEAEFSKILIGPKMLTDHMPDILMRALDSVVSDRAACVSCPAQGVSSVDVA
Large screens that a line does not name were inactive. Only some compounds are listed: those with a hit (about 0.9% of all), similar ones and a draw of the others.

O=C(O)c1ccc2c(c1)[C@@H]1C=CC[C@@H]1[C@H](c1ccccn1)N2	SKN-1 inh 43.8
C[C@H]1[C@@H](NC(=O)C2CCOC2)CC[C@@]23CCCN2C(=O)CCC[C@@H]13 (some centres undefined)	none (no result: MT1-MMP act inh, SKN-1 inh, PolyA inh, DAGLB inh)
COC(=O)[C@]12C[C@H](CC(=O)NCCCCc3ccccc3)C(=O)N(CCc3ccc(OC)c(OC)c3)C1=C[C@H](C1CCCC1)O[C@@H]2C	none (no result: MT1-MMP act inh, SKN-1 inh, PolyA inh, DAGLB inh)
CN(C)c1ccc(N/C=C/C(=O)c2ccco2)cc1	SKN-1 inh 39.5
CC(C)OC(=O)c1cc2ccccc2[nH]1	none
C(=C\c1ccccc1)/CSc1nnc(COc2ccccc2)n1Cc1ccco1	none (no result: MT1-MMP act inh, SKN-1 inh, PolyA inh, DAGLB inh)
COc1ccc(CNCCC(c2ccc(OC)cc2)c2ccccc2OC)cc1 (centres undefined)	SKN-1 inh 37.5
COCCN(C(=O)c1ccco1)c1nc(-c2ccccc2)cs1	none
CC(NC(=O)c1ccccc1)c1ccc(Br)cc1 (centres undefined)	none (no result: MT1-MMP act inh)
NN=C1c2ccccc2C(=O)C1C(=O)C(c1ccccc1)c1ccccc1 (centres undefined)	Tn6 DDE FP 18.8 (no result: PolyA inh)
Clc1cccc(-c2nc3ccc(Br)cn3c2Cc2ccsc2)c1	SKN-1 inh 35.8 (no result: PolyA inh, DAGLB inh)
Clc1ccc(C=Cc2ccccn2)c(Cl)c1	SKN-1 inh 85 (no result: PolyA inh)
N/C(=N\OC(=O)c1ccc(Cl)c(Cl)c1)c1ccccn1	SKN-1 inh 35.0
CCCC(=O)OC12CCCN(C1)/C(=C/c1ccc(OC)cc1)C2 (centres undefined)	none (no result: MT1-MMP act inh, SKN-1 inh, PolyA inh, DAGLB inh)
CCCc1cc(C(=O)Nc2nccs2)cs1	SKN-1 inh 33
c1ccc(-c2cc3nccc(-c4ccccn4)n3n2)cc1	SKN-1 inh 39.3
O=C(N/N=C/c1ccc(Cl)cc1)Nc1ccccc1	SKN-1 inh 40.8
CC(=O)Nc1c(Br)cc2c(c1Br)Cc1cc(Br)ccc1-2	none (no result: PolyA inh)
O=[N+]([O-])c1ccc(CSc2nc3ccccc3o2)cc1	SKN-1 inh 68.9
COc1ccc(/C=C2\SC(=O)N(CC(=O)Nc3ccccc3O)C2=O)cc1OC	SKN-1 inh 35.3
O=C(Nc1nc(-c2ccc(Cl)s2)cs1)c1ccccc1	SKN-1 inh 49.2
COc1ccc(C2C(C(=O)N3CCOCC3)=C(C)NC3=C2C(=O)CC(C)(C)C3)cc1O (centres undefined)	none
C(=Cc1c[nH]c2ccccc12)c1nccc2ccccc12	SKN-1 inh 48.4 (no result: PolyA inh)
CCc1ccc(CCNC(=O)OCCCN2CCC3(CCC(c4ccccc4)CC3)C2=O)cc1 (centres undefined)	none (no result: MT1-MMP act inh, SKN-1 inh, PolyA inh, DAGLB inh)
CCOc1ccccc1NC(=O)CSc1nnc(SCc2ccccc2)s1	none (no result: MT1-MMP act inh, SKN-1 inh, PolyA inh, DAGLB inh)
Cc1ccc(C)c(NC(=O)c2cc3ccccc3o2)c1	SKN-1 inh 40
CC1=C(C#N)c2nc(N)c(C#N)c(C)c2/C1=C\c1ccc(-c2ccccc2C(=O)O)o1	SKN-1 inh 43
CC(NC(=O)c1cc(COc2ccccc2)on1)c1nccs1 (centres undefined)	SKN-1 inh 35.5
CCCn1c(=O)c2c(C(=O)OCC)cc(-c3ccco3)nc2n(CCC)c1=O	none
CC(NC(=O)c1ccc(Br)cc1Br)c1ccccc1 (centres undefined)	PolyA inh 62 (no result: DAGLB inh)
COC(=O)CN1C(=S)N(Cc2ccccc2)C(=O)C1CC(=O)Nc1ccc(Br)cc1 (centres undefined)	SKN-1 inh 39
Cc1ccc(-c2nnn(CC(=O)NCC3COCCO3)n2)o1 (centres undefined)	SKN-1 inh 41.7
COc1cc(CNC(C)(C)CO)cc(Br)c1OCc1ccc(Cl)cc1	SKN-1 inh 55
CC(=O)Nc1cc(NC(C)=O)cc(C(=O)OCC(=O)N2CC(C)OC(C)C2)c1 (centres undefined)	SKN-1 inh 36.1
CCCC1CCC2(CC1)CCC2OC(=S)Nc1ccc(Br)cc1 (centres undefined)	none (no result: MT1-MMP act inh, SKN-1 inh, PolyA inh, DAGLB inh)
CCOC(=O)c1cc(-c2ccco2)nc2c1c(C)nn2-c1ccccc1	SKN-1 inh 39.5
CCN(Cc1ccccc1)C(=O)CCCN1C(=O)COc2ccc(C)cc21	none (no result: MT1-MMP act inh, SKN-1 inh, PolyA inh, DAGLB inh)
Brc1cccc(-c2nc3ccc(Br)cn3c2Cc2ccsc2)c1	SKN-1 inh 46.6 (no result: PolyA inh, DAGLB inh)
C#CCNC(=O)C[C@@H]1C(=O)N(CC=C)C2=CCCCC[C@]21C(=O)OC	none (no result: MT1-MMP act inh, SKN-1 inh, PolyA inh, DAGLB inh)
Oc1ccc(C=NNC(=S)Nc2ccccc2)nc1	SKN-1 inh 45 (no result: PolyA inh)
O=C(CSc1nnc(-c2ccccn2)n1-c1ccc(Cl)cc1)Nc1ccc2c(c1)OCCO2	none (no result: MT1-MMP act inh, SKN-1 inh, PolyA inh, DAGLB inh)
Clc1ccc(N2CCN(/N=C/c3cccnc3)CC2)cc1	SKN-1 inh 66.0
CCC(C)c1ccc(NC(=O)CSc2nnc(-c3cccc(C)c3)n2C)cc1 (centres undefined)	none (no result: MT1-MMP act inh, SKN-1 inh, PolyA inh, DAGLB inh)
CCCCCOC(=O)c1ccc(NC(=O)c2ccco2)cc1	SKN-1 inh 71
CCN(CC)CCN1C(=O)C(=O)/C(=C(/O)c2cnn(-c3ccccc3)c2C)C1c1ccc(C)o1 (centres undefined)	SKN-1 inh 45.8
COc1ccc(NC(=O)Nc2ccc(N3CCOCC3)c3nonc23)c(OC)c1	SKN-1 inh 44
Clc1ccc(-c2nc3cc(CN4CCCCC4)ccc3o2)cc1	SKN-1 inh 76.6
O=c1c2sc(-c3ccccc3)cc2nc2n1CCC2	PolyA inh 113
C=CCNC(=O)c1cc2c(=O)n3ccccc3nc2s1	SKN-1 inh 41.2
COC(=O)[C@]12C[C@H](CC(=O)N3CCN(C(=O)c4ccco4)CC3)C(=O)N(Cc3cccc4ccccc34)C1=C[C@H](C1CCCC1)O[C@@H]2C	none (no result: MT1-MMP act inh, SKN-1 inh, PolyA inh, DAGLB inh)
COC(=O)[C@]12C[C@H](CC(=O)NCC34CC5CC(CC(C5)C3)C4)C(=O)N(Cc3cccc4ccccc34)C1=C[C@H](C1CCCC1)O[C@@H]2C	none (no result: MT1-MMP act inh, SKN-1 inh, PolyA inh, DAGLB inh)
NC(=O)CCn1cnc2ccccc21	none
O=CN1CCc2scc[n+]2-c2ccccc21	SKN-1 inh 36
Cc1ccc(-c2nc3ccc(Cl)cn3c2Cc2ccsc2)cc1	none (no result: PolyA inh, DAGLB inh)
CCN(CC)c1ccc2nc3c4ccccc4c(=O)cc-3oc2c1	Tn6 DDE FP 105.1 (no result: MT1-MMP act inh, SKN-1 inh, DAGLB inh)
CCCCOCCCNC(=O)C[C@@H]1C(=O)N2CCCC3=C2[C@@]1(C(=O)OCC)CCC3	none (no result: MT1-MMP act inh, SKN-1 inh, PolyA inh, DAGLB inh)
